For experiment [1], the system named is Bel-7402. In words: Induction of apoptosis in human Bel7402 cells assessed as early and late apoptotic cells at 0.6 uM after 2 days by Annexin-V/FITC-propidium iodide staining-based flow cytometry (reference value: 4.8 %). Type of experiment: functional. On the technique in general: A flow cytometer gives signals particle by particle.
Experiment [2] relates to Bel-7402. In words: Induction of apoptosis in human Bel7402 cells assessed as late apoptotic cells at 0.3 uM after 2 days by Annexin-V/FITC-propidium iodide staining-based flow cytometry (reference value: 2.2 %). Type of experiment: functional.
For experiment [3], the system named is Bel-7402. In words: Induction of apoptosis in human Bel7402 cells assessed as viable cells at 0.3 uM after 2 days by Annexin-V/FITC-propidium iodide staining-based flow cytometry (reference value: 94.1 %). Type of experiment: functional. Conditions: Bel-7402, 48 h, read-out: Activity.
Experiment [4] relates to Bel-7402. In words: Induction of apoptosis in human Bel7402 cells assessed as viable cells at 0.15 uM after 2 days by Annexin-V/FITC-propidium iodide staining-based flow cytometry (reference value: 94.1 %). Type of experiment: functional. Conditions: Bel-7402, 48 h, read-out: Activity.
Experiment [5] relates to Bel-7402. Description: Induction of apoptosis in human Bel7402 cells assessed as necrotic cells at 0.15 uM after 2 days by Annexin-V/FITC-propidium iodide staining-based flow cytometry (reference value: 1.1 %). Type of experiment: functional.
Experiment [6] relates to Bel-7402. Description: Induction of apoptosis in human Bel7402 cells at 0.15 uM after 48 hrs by propidium iodide staining-based FACS analysis (reference value: 1.67 %). Type of experiment: functional. A digest of the protocol:
(§1)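 Bel-7402 cells seeded at 5.0 × 10³ cells/well and incubated 24 h at 37 °C, then exposed to test compound or DMSO solvent control for 48 h. Cells fixed in 70% ethanol, RNase-treated, PI-stained; DNA content of nuclei measured by flow cytometry.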

Experiment [7] relates to Bel-7402. In words: Cell cycle arrest in human Bel7402 cells assessed as accumulation at S phase at 0.3 uM after 48 hrs by propidium iodide staining-based FACS analysis (reference value: 39.17 %). Type of experiment: functional. A digest of the protocol:
as §1

Experiment [8] deals with Bel-7402. In words: Induction of apoptosis in human Bel7402 cells assessed as increase in Bax expression after 48 hrs by Western blotting analysis. Type of experiment: functional, cell-based. An outline of the steps: (§2)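 Bel-7402 cells treated with vehicle control or compound at 0.15, 0.3 or […] (so in the source). Lysates at […] protein per lane (so in the source) separated by 10% SDS-PAGE, transferred to nitrocellulose and immunoblotted, with β-actin measured as reference. Significance vs. vehicle control marked at P < 0.05 and P < 0.01.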
In general terms: Immunoblotting shows a protein as a band on a membrane.

Experiment [9] concerns Bel-7402. Description: Induction of apoptosis in human Bel7402 cells assessed as increase in cytochrome C expression after 48 hrs by Western blotting analysis. Type of experiment: functional, cell-based. An outline of the steps:
as §2

Experiment [10] relates to Bel-7402. In words: Induction of mitochondrial membrane depolarization in human Bel7402 cells assessed as apoptotic cells after 48 hrs by JC-1 staining-based flow cytometry. Type of experiment: functional, cell-based. An outline of the steps: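 In triplicate, Bel-7402 cells cultured overnight, then incubated with compound (0, 0.15, 0.3, […] as printed) or vehicle for 48 h, stained with the lipophilic cationic dye JC-1. Cells with collapsed mitochondrial membrane potential counted by flow cytometry.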

Experiment [11] relates to Bel-7402. Description: Induction of mitochondrial membrane depolarization in human Bel7402 cells assessed as normal cells at 0.6 uM after 48 hrs by JC-1 staining-based flow cytometry. Type of experiment: functional.

Turning to `C=C1C(=O)[C@@]23C(=O)O[C@H]4CCC(C)(C)[C@H]5[C@H](O)OC[C@@]45[C@@H]2CC[C@@H]1[C@H]3OC(=O)c1ccc(Cl)cc1`, the Activity was 50.5% in the experiment on Bel-7402 [1]; 18.5% in the experiment on Bel-7402 [2]; 1% in the experiment on Bel-7402 [5]; 2.07% in the experiment with Bel-7402 [6]; 29.24% in the experiment on Bel-7402 [7]; “Dose-dependent effect” in the experiment on Bel-7402 [8]. In addition, the values for the Activity entry with Bel-7402 [9], in the experiment with Bel-7402 [10] and in the experiment with Bel-7402 [11] were “Dose-dependent effect”, “Dose-dependent effect” and 54.4%, respectively. For the same molecule, the viability at 0.3 µM with Bel-7402 [3] was 66.5%. For the same molecule, the viability at 0.15 µM with Bel-7402 [4] came out at 84.6%.

The values above are taken from ChEMBL document CHEMBL2390862, “Enmein-type diterpenoid analogs from natural kaurene-type oridonin: Synthesis and their antitumor biological evaluation” (Eur J Med Chem, 2013).
